HSF1 inh: HSF1 inhibitors in luciferase reporter cells, primary screen, cell-based, NIH3T3, luminescence; NIH3T3-HGL HSE-luciferase, MG132-induced, luminescence 8 h; hits give low values; 300,000 tested, 0.77% active; activity change, negative = inhibition, % at 7.5 µM (by protocol);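 active = more than half of replicate wells show activity change below -50%, luminescence cut by over half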;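 note: luciferase reports HSF-1 transcriptional activity via heat shock element; 0% = median of DMSO wells and -100% = zero luminescence signal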
T cruzi repl: inhibitors of intracellular T. cruzi growth, primary screen, luminescence, NIH3T3 host cells; 300,000 tested, 1.4% active; inhibition, % (concentration not given with the values); T. cruzi beta-gal in NIH3T3, 90 h;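 active = mean inhibition across valid replicates above about 55%, limit read from the data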;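 note: signal also drops with host cell toxicity which is not excluded here; 0% = plate median of DMSO wells and 100% = zero luminescence signal; higher percent means less beta-gal luminescence so fewer parasites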
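assay system = mouse NIH/3T3 fibroblasts infected with β-gal-expressing T. cruzi Tulahuen C4 | input = 5,000 NIH/3T3 host cells per well | buffer or medium = DMEM plus 2% FBS | timing = 3 h host attachment, then at least 90 h co-culture | measured by = GalScreen luminescence, 60 min | evaluation = luminescence reflecting intracellular parasite burden, expressed as percent inhibition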
HSF-1 act: HSF-1 activators, primary screen, NIH3T3-HGL cells, MG132 stress, luminescence, single point | NIH3T3-HGL HSF-1 luciferase reporter, 8 h; 100% = twice DMSO control signal | activation, % at 9 µM | 300,000 tested, 1.7% active | AID 504408, 2011;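 active = mean replicate activation of at least 50% with a set share of replicates each reaching 50%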;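 note: 0% = median of the neutral control wells and 100% = twice that signal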
Hsp70 activator: Hsp70 transcriptional activators, primary screen, cell-based, HeLa, Hsp70 promoter luciferase, luminescence, 10 µM; HeLa Hsp70 promoter luciferase reporter; scaled: vehicle 0, proteasome-inhibitor control 100%; activation, % at 10 µM; AID 1203, 2008; 200,000 tested, 0.04% active;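 active = activation above the mean across all tested compounds plus 3 SD, cutoff set per campaign, cut at about 5.5% in these data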;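 note: 100% = MG132 at 30 µM as the positive control and 0% = DMSO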
L major viab: Leishmania major promastigote growth inhibition, primary screen; Leishmania major promastigotes, resazurin fluorescence viability; inhibition, % at 10 µM; 200,000 tested, 9% active; in the data active = inhibition above about 50%;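 note: promastigotes grown with compound for 44 hours at 28 °C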
* = called active by the depositor; ? = inconclusive; nt = no result shown. This is one part of a sample in which hits are shown more often than they occur.

SMILES	HSF1 inh	T cruzi repl	HSF-1 act	Hsp70 activator	L major viab
COc1ccc2cc(C#N)c(SCC(=O)N3CCCC3)nc2c1	-1	7	5	1	55*
CCC(C)n1ncn(-c2ccc(N3CCN(c4ccc(OCC5COC(Cn6cncn6)(c6ccc(Cl)cc6Cl)O5)cc4)CC3)cc2)c1=O (configuration not stated)	7	55*	4	0	nt
Cc1ccc([C@@H]2C[C@H]3CN(Cc4cccc(Cl)c4)C(=O)[C@]34CCCN24)o1	4	13	5	0	4
CC(C)Oc1cccc(C(=O)NC(=S)Nc2ccccc2)c1	-61*	-13	-67	0	86*
COc1cccc(NC(=O)c2nnn(Cc3ccc(Br)cc3F)c2N)c1	49	41	70*	0	20
O=c1c2ccccc2nc(SCCN2CCCCC2)n1CCc1ccccc1	18	63*	24	0	86*
FC(F)(F)c1cc(C(F)(F)F)c2ccc(N3CCN(c4ccc(Cl)cc4)CC3)nc2n1	-1	?	-3	0	9
Cc1ccc(-n2c(SCC(=O)NCCN3C(=O)CSC3=O)nnc2-c2ccccc2)cc1C	-3	3	5	0	4
CCCCCn1cnc2sc(-c3ccccc3)cc2c1=O	30	15	57*	0	-1
COc1ccc(/C(C)=N/NC(=O)CNC(=O)/C=C\c2ccccc2)c(OC)c1	-66*	-15	-69	nt	nt
NNC(=O)c1ccc(CSc2nc3ccccc3s2)cc1	13	9	24	0	4
c1ccc(Oc2cccc(OCCn3cncn3)c2)cc1	-57*	-12	-69	0	44
N/C(=N\OC(=O)CC1CCCCC1)c1cccc([N+](=O)[O-])c1	6	-2	12	0	68*
CC1=C(C(=O)OCC2CCCO2)C(c2ccc(C)cc2)C2=C(CC(C)(C)CC2=O)N1 (configuration not stated)	-1	7	23	0	15
O=C(COc1ccccc1[N+](=O)[O-])Nc1ccc(N2CCN(C(=O)c3cccs3)CC2)cc1	7	25	2	0	13
COc1ccc(CNC(=O)Cn2nc(C(F)(F)F)c(Br)c2C)cc1	-2	11	13	nt	nt
O=C(c1ccc(SCc2cccc(Br)c2)c([N+](=O)[O-])c1)N1CCN(c2ccccn2)CC1	6	58*	-5	0	47
C=CCNC(=O)c1ccccc1NC(=O)c1ccc(Cl)c(S(=O)(=O)Nc2ccccc2)c1	nt	10	nt	0	58*
Cc1ccc(C)c(NC(=O)c2ccccc2NC(=O)C2CCCO2)c1 (configuration not stated)	-1	2	-3	0	13
O=C(CCN1CCN(c2ccccc2)CC1)c1ccc(Br)cc1	8	62*	11	nt	nt
Cc1ccccc1Nc1nc(N)nc(CN(C)Cc2ccccc2Cl)n1	15	0	34	0	51*
COc1ccc(-c2noc(CCC(=O)NCCc3cccc(C)c3)n2)cc1	9	3	9	0	15
CCn1c(COC(=O)CNC(=O)c2ccccc2)nc2cc(S(=O)(=O)N(C)C)ccc21	-2	2	-17	nt	nt
O=C1c2ccccc2NC(c2ccccc2Cl)N1N=C1CCCCCC1 (configuration not stated)	23	9	32	0	33
CN(C(=O)c1ccccc1C(=O)OCC(=O)Nc1ccc(S(N)(=O)=O)cc1)c1ccccc1	-79*	3	-83	nt	nt
COc1cc(CN2CCC(C(=O)N3CCN(c4ccccc4F)CC3)CC2)cc(OC)c1O	0	1	-2	0	8

Screening results (PubChem)
